Bioassay records from PubChem.
Insulin prom up = insulin promoter activators in MIN6 cells, imaging, high-content screening, mouse beta cells; MIN6 insulin promoter-GFP reporter; hits give high values; z-score at 5 µM; actives 0.3% (n = 190,000);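 active = z-score above 3 at 5 µM with at least 500 cells counted in the well; inconclusive = wells under 500 cells, flagged as cytotoxic or low count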
RAM inhibit = inhibitors of the yeast RAM network, primary screen, dse1pr::URA3 reporter, 5-FOA selection; AID 868, 2007; S. cerevisiae dse1pr::URA3 reporter, 5-FOA growth OD615, 2 d; analog-sensitive cbk1-as2 kinase mutant strain; inhibition, % at 50 µM; actives 1.8% (n = 190,000);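 active = inhibition above a set limit, 3 SD over mean compound inhibition, cut at about 8.4% in these data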;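 note: 0% = DMSO-only wells with no growth and 100% = 10 µM 1-NA-PP1 full growth; inhibition rescues growth on 5-FOA so higher OD means more RAM inhibition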
INS promoter inh = inhibitors of insulin promoter-driven GFP, primary screen, imaging, TRM-6 cells (human fetal islet line), eGFP reporter, cell count | reporter expression induced with tamoxifen | inhibition, % at 2 µM | actives 0.9% (n = 130,000) | AID 1273, 2008;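 active = inhibition above the mean plus 3 SD, with well images judged a real hit on visual review, cut at about 60% in these data, passing the limit was not always enough; inconclusive = inhibition over the cutoff but images rejected on review; inactive = inhibition not above the cutoff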
Yeast life ext = compounds extending yeast replicative lifespan, primary screen, S. cerevisiae, OD615 | S. cerevisiae growth with nicotinamide; deaD strain in restrictive glucose medium | inhibition of the nicotinamide effect, % at 10 µM | actives 0.68% (n = 130,000);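 active = inhibition above a set limit, placed 3 SD over the median of all compounds, cut at about 26% in these data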;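 note: 0% = nicotinamide-treated wells and 100% = cells grown without nicotinamide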
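assay system = DeaD-strain S. cerevisiae | measured by = absorbance at 615 nm | probe or stimulus = nicotinamide 1.5 mM | buffer or medium = CSMM-D glucose medium, restrictive | times = 48 h at 30 °C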
BB579 growth dn = growth inhibitors of yeast BB579 in restrictive medium, primary screen, yeast lifespan-shortening project, S. cerevisiae; OD615, 48 h; inhibition, % at 10 µM; actives 0.51% (n = 140,000); AID 804, 2007;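 active = inhibition above a set limit, 3 SD over the mean compound inhibition, cut at about 44% in these data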
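Test system: S. cerevisiae DeaD strain BB579 yeast; Medium: restrictive CSMM-D medium; Compound: one dose, 10 µM compound with 0.25% DMSO; Incubation: 4 h cell preincubation, 48 h compound exposure, 30 °C humidified; Signal: OD at 615 nm; Benchmarks: amphotericin B at 10 µg/mL as positive control.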
The depositor's hits bear a star. Compounds with a hit are over-represented: about 3% of the library has one in this group of screens.

How did COc1ccc(C(CNC(=O)c2cccc(Br)c2)N2CCCC2)cc1 (stereo not given) do in these assays?
Insulin prom up: -1.3; RAM inhibit: 0; INS promoter inh: -27; Yeast life ext: 123*; BB579 growth dn: -36

How did COC(=O)c1ccc(Oc2ccc(C(F)(F)F)cn2)cc1 do in these assays?
Insulin prom up: -0.46; RAM inhibit: 0

Results for Cc1cc(C(=O)Nc2cc(C)n(Cc3ccc(Cl)cc3)n2)no1 ?
Insulin prom up: -0.04; RAM inhibit: 1; Yeast life ext: -4; BB579 growth dn: -39

How did O=C(CSc1cccc2cccnc12)OCC(=O)c1ccc(Br)cc1 do in these assays?
RAM inhibit: 9.6*; INS promoter inh: 19; Yeast life ext: -1; BB579 growth dn: -28

What do the screens show for `COc1cccc(C(=O)Nc2nc(C)cs2)c1`?
Insulin prom up: 0.44; RAM inhibit: 1; INS promoter inh: -18; Yeast life ext: -13; BB579 growth dn: -34

Results for O=C(CCCOc1ccc(Cl)cc1Cl)Nc1ncccn1 ?
Insulin prom up: -0.14

What do the screens show for `CCCn1c(Sc2nc3c(c(=O)[nH]c(=O)n3C)n2CCC)nc2c1c(=O)[nH]c(=O)n2C`?
Insulin prom up: 0.72; RAM inhibit: 0; INS promoter inh: -30; Yeast life ext: 0; BB579 growth dn: -16

How did O=C(/C=C/c1ccccc1)c1ccccc1 do in these assays?
RAM inhibit: 0; INS promoter inh: 41; Yeast life ext: -2; BB579 growth dn: -23

How did C/C(=N/NC(=O)c1ccccc1)c1ccc(NC(=O)C(F)(F)F)cc1 do in these assays?
Insulin prom up: 0.04; RAM inhibit: 2

Results for Cc1ccc(C(=O)O)cc1N=Cc1cc(Br)cc(Br)c1O ?
Insulin prom up: 0.23; RAM inhibit: 1; INS promoter inh: -36; Yeast life ext: 4; BB579 growth dn: 90*

What do the screens show for `Cc1[nH]n(-c2ccccc2)c(=O)c1C(c1cccc([N+](=O)[O-])c1O)c1c(C)[nH]n(-c2ccccc2)c1=O`?
Insulin prom up: 0.79; RAM inhibit: 5; INS promoter inh: 0; Yeast life ext: 2; BB579 growth dn: -1

How did COc1ccc(C(=O)NC(=S)NNC(=O)c2ccc(NC(=O)C(C)C)cc2)cc1 do in these assays?
Insulin prom up: -0.11; RAM inhibit: 6; INS promoter inh: 31; Yeast life ext: 33*; BB579 growth dn: -21

How did CCN(CC)c1ccc2cc(-c3nnc(-c4ccncc4)o3)c(=O)oc2c1 do in these assays?
Insulin prom up: 4.4*; RAM inhibit: 1; INS promoter inh: 48; Yeast life ext: -13; BB579 growth dn: -18

What do the screens show for `O=C(CN1C(=O)S/C(=C/C=C/c2ccccc2)C1=O)Nc1ccc(C(=O)O)cc1`?
Insulin prom up: -0.1; RAM inhibit: 1; INS promoter inh: inactive

Results for CCCCOC(=O)Nc1cc(C(=O)OC)ccc1C(=O)OC ?
Insulin prom up: 1.4; RAM inhibit: 3; INS promoter inh: 65*; Yeast life ext: -32; BB579 growth dn: -55

What do the screens show for `COc1cc(/C=N/NC(=O)c2cccc([N+](=O)[O-])c2)ccc1OCc1ccccc1`?
RAM inhibit: 3; INS promoter inh: -29; Yeast life ext: -16; BB579 growth dn: -41

Results for CN(CCc1ccccn1)c1ncnc2[nH]ncc12 ?
Insulin prom up: 0.16; RAM inhibit: 4; INS promoter inh: 75*; Yeast life ext: -9; BB579 growth dn: -23

How did CCC(=O)NC(c1ccc(C)cc1)c1cc([N+](=O)[O-])c2cccnc2c1O (stereo not given) do in these assays?
Insulin prom up: -0.01; RAM inhibit: 3; INS promoter inh: 44; Yeast life ext: -4; BB579 growth dn: 85*

Results for COCc1ccc(O)c2ncccc12 ?
Insulin prom up: -0.23; RAM inhibit: 2; INS promoter inh: 10; Yeast life ext: -3; BB579 growth dn: -61

Results for Cc1nc2c3ccccc3nc(NNC(=O)CCC(=O)NCCC(C)C)n2n1 ?
Insulin prom up: 0.22; RAM inhibit: 9.2*; INS promoter inh: -23; Yeast life ext: 0; BB579 growth dn: -18

How did CCOc1ccc(Cl)cc1S(=O)(=O)N1CCN(c2ccc(F)cc2)CC1 do in these assays?
Insulin prom up: -0.66; RAM inhibit: 9.0*; INS promoter inh: -220; Yeast life ext: -4; BB579 growth dn: -32

What do the screens show for `CCC(CC)NC(=O)c1cccc(Br)c1`?
Insulin prom up: -0.44; RAM inhibit: 1; INS promoter inh: 88*

Results for CCC(C)[C@H](NC(=O)NCc1ccc(F)cc1)C(=O)O (stereo not given in full) ?
Insulin prom up: 0.22

How did Cc1ccc(S(=O)(=O)N(C(=O)c2ccncc2)c2ccc(OC(=O)c3ccncc3)c3ccccc23)c(C)c1 do in these assays?
Insulin prom up: -0.44; RAM inhibit: 8; INS promoter inh: -2; Yeast life ext: 37*; BB579 growth dn: -70

What do the screens show for `c1cc2c3c(cccc3c1)C(N1CCCCCC1)=N2`?
RAM inhibit: 1; INS promoter inh: 63; Yeast life ext: 3; BB579 growth dn: -21

How did COC(=O)c1ccc(Oc2ccc(C(C)(C)C)cc2)c([N+](=O)[O-])c1 do in these assays?
RAM inhibit: 8.4*; INS promoter inh: 24; Yeast life ext: -6; BB579 growth dn: -18

How did CCCCCCCCn1c(N2CCN(c3cccc(Cl)c3)CC2)nc2c1c(=O)[nH]c(=O)n2C do in these assays?
RAM inhibit: 9.1*; INS promoter inh: -28; Yeast life ext: -15; BB579 growth dn: -59

Results for CCC(C(=O)OCC(=O)Nc1ccc(SC(F)F)cc1)c1ccccc1 (stereo not given) ?
Insulin prom up: -0.06; RAM inhibit: 8.4*; Yeast life ext: -1; BB579 growth dn: -24

How did COc1ccc(-n2cc(CNC3CCC(O)CC3)c(-c3cccc(F)c3)n2)cc1 (stereo not given) do in these assays?
Insulin prom up: 0.27; RAM inhibit: 0

What do the screens show for `Oc1c(Cl)cc(Cl)cc1C=Nc1ccccc1N1CCCC1`?
RAM inhibit: 0; INS promoter inh: 19; Yeast life ext: 28*; BB579 growth dn: -25

What do the screens show for `Cc1ccnc2nc(C(=O)OCC(=O)NCCc3ccccc3)nn12`?
Insulin prom up: -0.55; RAM inhibit: 2; INS promoter inh: 73*; Yeast life ext: -1; BB579 growth dn: -48

What do the screens show for `COc1ccc(Cl)cc1NC(=O)CN(C)CC(=O)Nc1ccccc1N1CCOCC1`?
Insulin prom up: -0.1; RAM inhibit: 0

Results for O=C(O)c1ncn(Cc2ccc(Br)cc2)c1C(=O)O ?
Insulin prom up: 0.88; RAM inhibit: 0
